The test system of experiment [1] is HepG2. The experiment can be described thus: Disruption of mitochondrial membrane potential in human HepG2 cells transfected with shNur77 assessed as red fluorescence intensity at 2 uM incubated for 12 hrs by JC-1 staining based flow cytometry (reference value: 21319 units). Type of experiment: functional.
Experiment [2] deals with HepG2. The experiment can be described thus: Induction of apoptosis in human HepG2 cells assessed as increase in cleaved PARP level pretreated with nuclear export inhibitor, LMB followed by incubation with compound for 12 hrs by western blot analysis. In kind it is functional, cell-based.
The test system of experiment [3] is HepG2. Put plainly: Induction of endoplasmic reticulum stress in Nur77 […] human HepG2 cells assessed as TRB3 protein expression at 2 uM incubated for 12 hrs by Western blot analysis. Type of experiment: functional, cell-based. The procedure, abridged: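 HepG2 and shNur77 HepG2 exposed to DMSO or 2.0 µM for 6 and 12 h; lysates immunoblotted for TRB3, Bip, CHOP and Nur77 (SDS-PAGE, nitrocellulose, overnight primary antibodies, HRP secondary, chemiluminescence).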

The test system of experiment [4] is HepG2. The experiment can be described thus: Antitumor activity against human HepG2 cells xenografted in BALB/c mouse assessed as induction of autophagy by measuring increase in LC3-II level in tumor tissue at 10 to 20 mg/kg/day, ip administered for 15 days by immunohistochemical analysis. Type of experiment: functional, organism-based. Conditions: dose 10-20 mg/kg/day, time 15.0 day. In outline:
(§1)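 HepG2 cells (5×10^6) injected subcutaneously into flanks of 4-week-old male Balb/c nude mice. At about 100 mm³, 15 mice were randomized to vehicle, 10 or 20 mg/kg i.p. once daily for 15 days. Tumors were then excised for immunostaining of paraffin sections (5 μm) or for western blot.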

For experiment [5], the target named is T1, Nuclear receptor subfamily 4immunitygroup A member 1 (Homo sapiens, UniProt P22736). The experiment can be described thus: Binding affinity to Nur77 ligand binding domain (unknown origin) at 10 uM by surface plasmon resonance analysis. Conditions: filed as modulator. In outline:
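Single-concentration SPR screen at 10.0 µM against Nur77-LBD; binding given as RU response.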

The target of experiment [6] is T1, Nuclear receptor subfamily 4immunitygroup A member 1. The experiment can be described thus: Modulation of Nur77 in human HepG2 cells assessed as induction of endoplasmic reticulum translocation at 2 uM incubated for 6 hrs by ER-tracker based confocal microscopy. In kind it is subcellular. Conditions: filed as modulator. In outline: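 HepG2 exposed to 2.0 µM for 6 h, then co-stained with Nur77 antibody and ER tracker; confocal imaging.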

Experiment [7] has as its system SMMC-7721. The experiment can be described thus: Antiproliferative activity against human SMMC-7721 cells assessed as reduction in cell viability incubated for 48 hrs by MTT assay. Type of experiment: functional, cell-based. Conditions: SMMC-7721, 48 h. The procedure, abridged:
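MTT assay after 48 h exposure at six concentrations, range chosen by cytotoxicity. Inhibition = (ODcontrol − ODtest)/ODcontrol × 100%; IC50 is the concentration halving OD versus untreated cells. Means ± SD of three independent determinations. HepG2 and SMMC-7721 grown in DMEM, QGY-7703 and LO2 in RPMI 1640, with 10% FBS at 37 °C.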

The subject of experiment [8] is HepG2. Put plainly: Antitumor activity against human HepG2 cells xenografted in BALB/c mouse assessed as induction of ER stress by measuring increase in bip level in tumor tissue at 10 to 20 mg/kg/day, ip administered for 15 days by immunohistochemical analysis. In kind it is functional, organism-based. Conditions: dose 10-20 mg/kg/day, time 15.0 day. In outline:
as §1

For experiment [9], the system named is HepG2. Put plainly: Induction of apoptosis in human HepG2 cells assessed as increase in PARP cleavage at 2 uM measured after 12 hrs by Western blot analysis.
For experiment [10], the system named is HepG2. The experiment can be described thus: Antitumor activity against human HepG2 cells xenografted in BALB/c mouse assessed as tumor growth inhibition at 10 mg/kg/day, ip administered for 15 days. In kind it is functional. Conditions: 360 h, time 15 day. In outline: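 Subcutaneous flank xenograft of 5×10^6 HepG2 cells in 4-week-old male Balb/c nude mice. At about 100 mm³, 15 mice were randomized into three groups: vehicle, 10 or 20 mg/kg i.p. daily for 15 days. Tumor size was measured every day, and tumors were excised and weighed at the end.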

In experiment [11] the test system is HepG2. Put plainly: Antitumor activity against human HepG2 cells xenografted in BALB/c mouse assessed as induction of ER stress by measuring increase in TRB3 level in tumor tissue at 10 to 20 mg/kg/day, ip administered for 15 days by immunohistochemical analysis. Type of experiment: functional, organism-based. Conditions: dose 10-20 mg/kg/day, time 15.0 day. In outline:
as §1

Experiment [12] deals with HepG2. The experiment can be described thus: Induction of apoptosis in human HepG2 cells assessed as Bax/Bcl-2 ratio at 2 uM pretreated with ER stress inhibitor, 4-PBA for 2 hrs followed by incubation with compound for 12 hrs by Western blot analysis. Type of experiment: functional, cell-based.
Experiment [13] has as its system SMMC-7721. Put plainly: Induction of endoplasmic reticulum stress in human SMMC-7721 cells assessed as increase in bip protein expression incubated for 12 hrs by Western blot analysis. In kind it is functional, cell-based. Conditions: dose 0.5-2 µM. In outline: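 HepG2, QGY-7703 and SMMC-7721 treated with graded concentrations for 12 h. Lysed in RIPA with inhibitors; 40-80 µg protein separated by SDS-PAGE, blotted to nitrocellulose, blocked 1 h in 5% milk, primary antibodies overnight (LC3, Beclin1, Bip, CHOP, TRB3), HRP secondaries, chemiluminescence.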

Experiment [14] has as its system HepG2. Put plainly: Upregulation of RXRalpha expression in human HepG2 cells at 2 uM incubated for 2 to 12 hrs by Western blot analysis. In kind it is functional, cell-based. Conditions: time 2-12 hrs. The procedure, abridged:
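HepG2 cells given 2.0 µM for the indicated times. RXRα, RARγ and Nur77 detected by western blot: RIPA lysis with protease and phosphatase inhibitors, 40-80 µg protein by SDS-PAGE, nitrocellulose, 5% milk block, primary antibody overnight, HRP secondary, chemiluminescence read-out.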

The subject of experiment [15] is HepG2. The experiment can be described thus: Induction of autophagy in human HepG2 cells assessed as LC3-II expression at 2 uM pretreated with ER stress inhibitor, 4-PBA for 2 hrs followed by incubation with compound for 12 hrs by Western blot analysis. Type of experiment: functional, cell-based. In outline: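 HepG2 grown to confluence, pretreated 2 h with 2 mM 4-PBA, then exposed to test compound for a further 12 h; Western blot for PARP, cleaved caspase-3/-9, Bcl-2, Bax, Bip, EIF2a, TRB3 and LC3.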

Experiment [16] concerns HepG2. Put plainly: Induction of apoptosis in human HepG2 cells assessed as necrotic cells at 2 uM incubated for 12 hrs by Annexin V-FITC/PI staining based flow cytometry (reference value: 0.068 to 0.23%). Type of experiment: functional.
In experiment [17] the test system is HepG2. Put plainly: Upregulation of Nur77 expression in human HepG2 cells incubated for 6 hrs by Western blot analysis. Conditions: dose 0.5-2 µM. In kind it is functional, cell-based. The procedure, abridged: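 HepG2, QGY-7703 and SMMC-7721 cells treated with the indicated concentrations for 6 h. HepG2 also given 2.0 µM over a time course. Lysis in RIPA with protease and phosphatase inhibitors; 40-80 µg protein by SDS-PAGE, nitrocellulose transfer. Membranes blocked with 5% milk, primary antibody overnight, HRP secondary, chemiluminescence. GAPDH as loading control.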

For experiment [18], the system named is HepG2. Put plainly: Induction of apoptosis in human HepG2 cells assessed as cleaved caspase-9 expression at 2 uM pretreated with autophagy inhibitor, 3-methyladenine for 2 hrs followed by incubation with compound for 12 hrs by Western blot analysis. Type of experiment: functional, cell-based. In outline:
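HepG2 cells grown to confluence were pretreated 2 h with 2 mM 3-MA (autophagy inhibitor) or 2 mM 4-PBA (ER stress inhibitor), then exposed to compound for 12 h. Proteins (40–80 µg, RIPA lysate) were resolved by SDS-PAGE and blotted for PARP, cleaved caspase-3/-9, Bcl-2 and Bax, with chemiluminescent detection.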

Experiment [19] relates to HepG2. Put plainly: Antitumor activity against human HepG2 cells xenografted in BALB/c mouse assessed as induction of autophagy by measuring increase in Beclin1 level in tumor tissue at 10 to 20 mg/kg/day, ip administered for 15 days by immunohistochemical analysis. Type of experiment: functional, organism-based. Conditions: dose 10-20 mg/kg/day, time 15.0 day. In outline: as §1

The text below walks through data of ChEMBL document CHEMBL4765399, “Design, synthesis, and biological evaluation of 5-((8-methoxy-2-methylquinolin-4-yl)amino)-1H-indole-2-carbohydrazide derivatives as novel Nur77 modulators” (Eur J Med Chem, 2020).

The source made the active and inactive calls. The calls are words filed in the database; no cut-off is given here.

T1 sequence (P22736 whole entry, the tested form may be a part): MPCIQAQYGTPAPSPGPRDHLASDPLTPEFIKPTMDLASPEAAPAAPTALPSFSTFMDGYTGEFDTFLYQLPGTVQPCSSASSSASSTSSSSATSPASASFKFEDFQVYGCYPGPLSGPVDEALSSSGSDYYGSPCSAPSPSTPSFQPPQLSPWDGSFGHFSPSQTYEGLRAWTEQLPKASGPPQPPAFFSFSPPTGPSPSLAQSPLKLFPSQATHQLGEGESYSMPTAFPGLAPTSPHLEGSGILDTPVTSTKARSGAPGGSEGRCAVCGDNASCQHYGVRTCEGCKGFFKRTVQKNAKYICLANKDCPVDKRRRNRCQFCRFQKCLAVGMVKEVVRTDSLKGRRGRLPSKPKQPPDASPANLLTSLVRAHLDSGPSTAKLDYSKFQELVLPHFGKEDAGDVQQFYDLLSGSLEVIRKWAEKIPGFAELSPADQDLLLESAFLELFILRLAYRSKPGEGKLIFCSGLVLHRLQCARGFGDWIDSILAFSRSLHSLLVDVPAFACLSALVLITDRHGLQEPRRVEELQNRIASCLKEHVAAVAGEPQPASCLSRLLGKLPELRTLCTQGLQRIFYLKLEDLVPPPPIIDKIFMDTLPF

Turning to `COc1cccc2c(Nc3ccc4[nH]c(C(=O)N/N=C/c5ccc(SC)cc5)cc4c3)cc(C)nc12`, the Activity in the experiment on HepG2 [1] was 18938 U; in [5] it was 91.6 RU; in the experiment on SMMC-7721 [13], “Dose-dependent effect”; in the experiment with HepG2 [16], 0%; in the experiment with HepG2 [17] it was “Dose-dependent effect”. In addition, the result in the experiment on HepG2 [2], in the experiment on HepG2 [3], with HepG2 [12], in the experiment with HepG2 [14], in the experiment on HepG2 [15] and with HepG2 [18] was inactive. Also, the outcome (in the experiment with HepG2 [4]; in [6]; in the experiment on HepG2 [8]; in the experiment on HepG2 [9]; with HepG2 [11]; in the experiment with HepG2 [19]) was Active. Moreover, the IC50 in the experiment with SMMC-7721 [7] came to 1400 nM. In the experiment on HepG2 [10], the inhibition in vivo at 10 mg/kg/day came to 36.7%.
